Measurements: ChEMBL document CHEMBL3352483, “Synthesis, structure-activity relationships and biological evaluation of barbigerone analogues as anti-proliferative and anti-angiogenesis agents” (Bioorg Med Chem Lett, 2014)

Columns and labels:
HUVEC [1] = assay: Antimigratory activity in HUVEC assessed as migration into wound area at 1 uM after 24 hrs relative to vehicle treated control; assay type: functional, Homo sapiens
Summary of the method: (§1)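 Wound-healing assay. HUVEC monolayers scratched with a pipette, then treated with vehicle or the indicated compound concentrations. Photographs taken at 0 h and 24 h at 50×, and migration rate into the wound calculated. Mean ± SD from three independent experiments.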

Danio rerio = organism: Danio rerio; assay: Antiangiogenic activity in Flk-1-GFP transgenic zebrafish embryo after 24 hrs; assay type: functional, organism-based
Summary of the method: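 Zebrafish embryos exposed to compound at 1.25 or 2.5 μM, or to vehicle, for 24 h. Read-out is formation of the subintestinal vessel (SIV) basket-like structure, compared with vehicle-treated embryos.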

HUVEC [2] = assay: Antiangiogenic activity against HUVEC assessed as inhibition of capillary-like tube formation at 1 uM after 8 hrs by Matrigel assay relative to control; assay type: functional; settings: Homo sapiens
Summary of the method: (§2)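 HUVECs (1 × 10^4 cells) suspended in EBM-2 with vehicle or compound at 1.0 or 5.0 μM and plated on Matrigel. Incubated 8 h at 37 °C. Capillary networks photographed at 100× and quantified. Inhibition of tube-like structure formation expressed relative to vehicle group.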

HUVEC [3] = assay: Antiangiogenic activity against HUVEC assessed as inhibition of capillary-like tube formation at 5 uM after 8 hrs by Matrigel assay relative to control; assay type: functional; settings: Homo sapiens; summary of the method: as §2
B16 = assay: Antiproliferative activity against mouse B16 cells after 24 hrs by MTT assay; assay type: functional, cell-based; settings: B16, 24 h
Summary of the method: (§3)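 MTT proliferation assay on HUVECs and on HepG2, A375, U251, B16 and HCT116 cells. Results reported as IC50.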

U-251 = assay: Antiproliferative activity against human U251 cells after 24 hrs by MTT assay; assay type: functional, cell-based; settings: U-251, 24 h; summary of the method: as §3
HUVEC [4] = assay: Antiproliferative activity against HUVEC after 24 hrs by MTT assay; assay type: functional, cell-based; settings: Homo sapiens; summary of the method: as §3
HepG2 = assay: Antiproliferative activity against human HepG2 cells after 24 hrs by MTT assay; assay type: functional, cell-based; settings: HepG2, 24 h; summary of the method: as §3
A-375 = assay: Antiproliferative activity against human A375 cells after 24 hrs by MTT assay; assay type: functional, cell-based; settings: A-375, 24 h; summary of the method: as §3
[5] = Antiproliferative activity against human HCT116 cells after 24 hrs by MTT assay; assay type: functional, cell-based; settings: HCT-116, 24 h; summary of the method: as §3
HUVEC [6] = assay: Antimigratory activity in HUVEC assessed as migration into wound area at 0.5 uM after 24 hrs relative to vehicle treated control; assay type: functional, Homo sapiens; summary of the method: as §1

SMILES | Activity (HUVEC [1]) [%] | inhibition (Danio rerio) | inhibition at 1 µM (HUVEC [2]) [%] | inhibition at 5 µM (HUVEC [3]) [%] | IC50 (B16) [µM] | IC50 (U-251) [µM] | IC50 (HUVEC [4]) [µM] | IC50 (HepG2) [µM] | IC50 (A-375) [µM] | IC50 [5] [µM] | Activity (HUVEC [6]) [%]
COc1cc(OC)c(-c2coc3cc(OCC=C(C)C)ccc3c2=O)cc1OC | 8.45 | Dose-dependent effect | 78.2 | 88.3 | 1.09 | 3.5 | 3.8 | 0.28 | 1.58 | 0.68 | 35.36
COc1cc(OC)c(-c2coc3c4c(ccc3c2=O)OC(C)(C)C=C4)cc1OC | 1.65 | Dose-dependent effect | 23.7 | 65.4 | 1.23 | 4.1 | 7.45 | 1.77 | 1.85 | 2.36 | 74.26
CC1(C)C=Cc2c(ccc3c(=O)c(-c4ccc(C=O)cc4)coc23)O1 |  |  |  |  | > 10 | > 10 | > 10 | > 10 | > 10 | > 10 | 
CC1(C)C=Cc2c(ccc3c(=O)c(-c4ccc(Cl)c(C(F)(F)F)c4)coc23)O1 |  |  |  |  | > 10 | > 10 | > 10 | > 10 | > 10 | > 10 | 
